Bioassay records (PubChem BioAssay)
Most compounds without a hit are left out; they make up all but 1% or so of the library.
FID counter – compounds displacing fluorescent DNA intercalator, primary screen, artefact control for HCV NS3 helicase inhibitor project, biochemical, FID fluorescence; DNA fluorescent intercalator displacement; inhibition, % at 7.9 µM; 0.17% of 290,000 active; AID 1845, 2009; in the data active = inhibition above about 37%;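 also: higher means more ethidium bromide displaced from hairpin DNA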
VIM-2 inhibitor – VIM-2 metallo-beta-lactamase inhibitors, primary screen, biochemical, epi-absorbance readout, Pseudomonas aeruginosa enzyme; inhibition, % at 5.6 µM; purified VIM-2, nitrocefin hydrolysis, epi-absorbance fluorescence; AID 1527, 2009; 0.89% of 290,000 active;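 active = inhibition above the mean of all tested compounds plus 3 SD, cutoff set per screening run, cut at about 7.5% in these data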;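 also: red hydrolysis product quenches plate fluorescence so inhibitors raise well fluorescence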
RAD54 inh – inhibitors of human RAD54 branch migration, primary screen, biochemical, fluorescence, single point; DNA repair and recombination protein RAD54-like (Homo sapiens), Q92698; RAD54 Holliday junction branch migration, FAM/BHQ fluorescence; inhibition, % at 10.4 µM; 0.14% of 360,000 active; AID 602329, 2012;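 active = mean normalized replicate activity at least 40 and at least half of replicates scoring 40 or more; inconclusive = only one of the two criteria met; inactive = mean below 40 and under half of replicates reaching 40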;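 also: inhibitors cause a drop in the FAM fluorescence signal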
Target sequence (Q92698 whole entry, looked up): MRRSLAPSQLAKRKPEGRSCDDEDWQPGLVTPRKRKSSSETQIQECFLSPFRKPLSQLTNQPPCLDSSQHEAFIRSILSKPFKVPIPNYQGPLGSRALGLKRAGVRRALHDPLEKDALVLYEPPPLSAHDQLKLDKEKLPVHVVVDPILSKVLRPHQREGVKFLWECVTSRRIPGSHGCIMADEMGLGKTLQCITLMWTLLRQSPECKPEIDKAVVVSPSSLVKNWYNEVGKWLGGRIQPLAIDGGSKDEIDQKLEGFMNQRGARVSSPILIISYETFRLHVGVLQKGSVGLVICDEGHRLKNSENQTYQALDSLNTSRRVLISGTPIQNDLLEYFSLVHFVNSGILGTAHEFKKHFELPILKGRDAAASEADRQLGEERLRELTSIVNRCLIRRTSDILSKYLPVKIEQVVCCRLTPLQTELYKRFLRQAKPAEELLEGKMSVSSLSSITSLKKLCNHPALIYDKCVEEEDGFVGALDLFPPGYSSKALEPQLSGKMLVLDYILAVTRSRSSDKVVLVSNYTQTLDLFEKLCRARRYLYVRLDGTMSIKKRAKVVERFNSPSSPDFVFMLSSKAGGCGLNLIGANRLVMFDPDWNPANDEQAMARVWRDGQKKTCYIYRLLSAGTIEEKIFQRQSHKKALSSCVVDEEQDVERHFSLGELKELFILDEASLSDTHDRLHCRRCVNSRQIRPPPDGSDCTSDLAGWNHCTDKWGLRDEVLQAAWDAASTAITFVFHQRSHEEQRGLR
PvdQ acylase – P. aeruginosa PvdQ acylase inhibitors, primary screen, biochemical, fluorescence, plate reader and imaging, single point; purified PvdQ acylase; inhibition, % at 10 µM; 0.063% of 340,000 active; AID 488965, 2010; in the data active = inhibition above about 30%, passing the limit was not always enough; inconclusive = no clear call, values can overlap the other calls
IMP-1 inh – IMP-1 metallo-beta-lactamase inhibitors, primary screen, biochemical, epi-absorbance readout, Pseudomonas aeruginosa enzyme | purified IMP-1, nitrocefin hydrolysis, epi-absorbance fluorescence | 0.45% of 290,000 active | inhibition, % at 5.6 µM | AID 1556, 2009;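 active = inhibition above the mean plus 3 SD of all compounds in the same screening run, cut at about 4.5% in these data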
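System: Purified IMP-1 | Read-out basis: Percent enzyme inhibition | Controls: IMP-1 with DMSO as 0%, enzyme-free DMSO as 100% | Replicates: One well per compound | Doses: 5.6 µM nominal single concentration | Detection: Epi-absorbance fluorescence, 480 nm excitation, 530 nm emission | Incubation: 25 °C, 15 min preincubation, 25 min reaction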
Of the large screens only hits and unclear results are named; the others gave an inactive call.

C[C@H](CO)N1C[C@H](C)[C@@H](CN(C)Cc2ccc(-c3ccccc3)cc2)Oc2ccc(NC(=O)Nc3ccc4c(c3)OCO4)cc2CC1=O	none (no result: FID counter, VIM-2 inhibitor, PvdQ acylase, IMP-1 inh)
Cc1cccc(-n2cnc(C(=O)O)c2)n1	VIM-2 inhibitor 9.7
Cc1ccc2oc(=O)c3cc(C(=O)NCCCN4CCCCCC4)sc3c2c1	VIM-2 inhibitor 9.6
OCCN(CCO)c1ncnc2c1sc1nc(N3CCOCC3)c3c(c12)CCCC3	VIM-2 inhibitor 9.0
CCN1/C(=C/C=C/c2oc3ccc(-c4ccccc4)cc3[n+]2CC)Oc2ccc(-c3ccccc3)cc21	IMP-1 inh 4.6
C[C@@H]1CN([C@@H](C)CO)C(=O)c2cccc(NC(=O)C3CCOCC3)c2O[C@H]1CN(C)C(=O)Nc1ccc(C(F)(F)F)cc1	none (no result: FID counter, VIM-2 inhibitor, PvdQ acylase, IMP-1 inh)
O=c1/c(=C/c2ccco2)sc2nc(-c3ccccc3Br)nn12	IMP-1 inh 5.2
CO[C@H]1CN(C)C(=O)c2cc(NC(C)=O)ccc2OC[C@H](C)N(C(=O)C2CCOCC2)C[C@H]1C	none (no result: FID counter, VIM-2 inhibitor, PvdQ acylase, IMP-1 inh)
O=C(O)CSc1ncnc2c1sc1nc(-c3ccccc3)c3c(c12)CCC3	IMP-1 inh 9.4 (no result: RAD54 inh)
O=c1oc2c(CN3CCOCC3)c(O)c(Cl)cc2c2c1CCCC2	IMP-1 inh 5.3
O=C(C1CCN(c2nnc(-n3cccc3)s2)CC1)N1CCOCC1	none
Cc1ccc2oc(=O)c3cc(C(=O)NCCCN4CCc5ccccc5C4)sc3c2c1	none
CC(=O)N(C)C[C@H]1Oc2ncc(C#Cc3ccccn3)cc2C(=O)N([C@@H](C)CO)C[C@H]1C	none (no result: FID counter, VIM-2 inhibitor, PvdQ acylase, IMP-1 inh)
C[C@H]1CN([C@@H](C)CO)C(=O)c2cc(C#CC3CC3)cnc2O[C@@H]1CN(C)Cc1cccc(C(=O)O)c1	none (no result: FID counter, VIM-2 inhibitor, PvdQ acylase, IMP-1 inh)
O=C(C[C@@H]1CC[C@H]2[C@@H](COC[C@H](O)CN2CC2CC2)O1)NCc1ccc(Cl)cc1	none (no result: FID counter, VIM-2 inhibitor, PvdQ acylase, IMP-1 inh)
Cc1c(O)c(CN2CCCC2)cc2c1oc(=O)c1ccccc12	VIM-2 inhibitor 9.0
Cc1cccc(CN2C(=O)/C(=C\c3ccc(C(=O)NCCN4CCOCC4)cc3)Sc3ccccc32)c1	none
N=c1c(C(=O)NCC2CCCO2)cc2c(=O)n3ccccc3nc2n1Cc1ccccc1 (stereo not given)	none
O=c1c(C(c2c(O)nc3n(c2=O)CCS3)c2cccc3ccccc23)c(O)nc2n1CCS2	RAD54 inh 54
Cn1c(-c2ccc3c(c2)OCO3)c(C(=O)O)c(=O)c2ccccc21	VIM-2 inhibitor 10.7 (no result: RAD54 inh)
C#CCOCCOCCOCCNc1nc(N2CCN(C(=O)[C@H](Cc3ccc(O)cc3)n3cc([C@@H](N)C(C)CC)nn3)CC2)nc(N2CCN(C(=O)[C@H](Cc3cc4ccccc4[nH]3)n3cc([C@@H](N)CC(C)C)nn3)CC2)n1 (stereo not given in full)	FID counter 59.9 (no result: RAD54 inh, PvdQ acylase)
CO[C@@H](CN(C)S(=O)(=O)c1cn(C)cn1)[C@@H](C)CN(C(=O)Nc1ccc(F)cc1)[C@H](C)CO	none (no result: FID counter, VIM-2 inhibitor, PvdQ acylase, IMP-1 inh)
O=C(C1CCN(c2ncnc3c2sc2cccc(F)c23)CC1)N1CCOCC1	VIM-2 inhibitor 11
COc1ccc2cc3cc(C(=O)NCCN4CCN(Cc5ccccc5)CC4)oc3nc2c1	none
CCC(C)(C)NC(=O)C(c1ccc(C)o1)N(Cc1cccs1)C(=O)Cn1nnc2ccccc21 (stereo not given)	IMP-1 inh 10.0
CCc1cc(=O)oc2c(C)c(O)c(CN3CCCCC3)cc12	none (no result: RAD54 inh)
N=C1/C(=C/c2coc3ccccc3c2=O)C(=O)N=C2SC(c3ccco3)=NN12	IMP-1 inh 6.8 (no result: PvdQ acylase)
COc1cccc(/C=C2/Sc3ccc(C(=O)NCCN4CCCC4)cc3NC2=O)c1	VIM-2 inhibitor 11
CO[C@H]1CN(C)C(=O)c2ccc(NC(=O)C3CC3)cc2OC[C@@H](C)N(C(=O)C2CCCCC2)C[C@@H]1C	none (no result: FID counter, VIM-2 inhibitor, PvdQ acylase, IMP-1 inh)
CCOC1=CC(=O)OC(c2ccccc2)C1 (stereo not given)	PvdQ acylase 81 (no result: FID counter, VIM-2 inhibitor, IMP-1 inh)
O=C(Nc1ccc(F)cc1)N1CCN(c2ccc3nnc(-c4ccc(F)cc4)n3n2)CC1	none
O=C1Nc2cc(C(=O)NCCN3CCCCCC3)ccc2S/C1=C/c1ccccc1F	none (no result: FID counter, VIM-2 inhibitor, PvdQ acylase, IMP-1 inh)
Nn1c(SCc2ccc([N+](=O)[O-])cc2)nc2ccccc2c1=O	IMP-1 inh 7.6
COc1ccc(Nc2c3c(nc4ccccc24)CCC3)cc1	none
NNC(=O)c1nc[nH]c1C(=O)Nc1ccccn1	IMP-1 inh 7.6 (no result: RAD54 inh)
Cc1ccc(C(=O)O)cc1-c1ccc(/C=C2\SC(=O)N(CC(=O)Nc3ccccc3)C2=O)o1	none
COc1cc(CNCc2ccccn2)ccc1OCc1ccc(Cl)cc1	none
